rCAG RNA binder – binders of r(CAG) RNA repeats, primary screen, biochemical, fluorescence; r(CAG) RNA repeat, TO-PRO-1 dye displacement fluorescence; inhibition, % at 3 µM; 370,000 compounds, 1.3% hits; AID 651821, 2012;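 active means inhibition above the plate cutoff, the mean of all test compounds on that plate plus 3 SD, cut at about 35% in these data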;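 further: 0% = DMSO alone and 100% = 100 µM mitoxantrone as full dye displacement; higher means more dye released from RNA so lower well fluorescence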
mABHD4 FP – ABHD4 inhibitors, primary screen, biochemical, fluorescence polarization, mouse | (Lyso)-N-acylphosphatidylethanolamine lipase (Mus musculus), Q8VD66 | purified mABHD4, FP-Rh probe fluorescence polarization | inhibition, % at 8.92 µM | 370,000 compounds, 0.54% hits | AID 720543, 2013;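 active means inhibition exceeding the mean over every tested compound plus 3 SD, cut at about 30% in these data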;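 further: 0% = plate median of compound wells and 100% = S159A mutant with DMSO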
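Test system: mABHD4 protein | Buffer or medium: HEPES pH 7.0 buffer, 150 mM NaCl, 0.01% Pluronic F-127 | Probe or stimulus: FP-Rh fluorescent activity-based probe, added after compound pre-incubation | Timing: Pre-incubation 45 min, probe exposure 60 min, at 25 °C | Technique: Fluorescence polarization, excitation 525 nm, emission 598 nm, BODIPY TMR filters | Repeats: Single well per compound (singlicate)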
HTRA1 inhibitor – HTRA1 serine protease inhibitors, primary screen, biochemical, fluorescence polarization, HTS. recombinant HTRA1, FP-rhodamine activity-based probe. inhibition, % at 5.96 µM. Q92743. 340,000 compounds, 0.5% hits; in the data active means inhibition above about 36%;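 further: 0% = enzyme with DMSO and 100% = wells lacking enzyme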
TCR-CD3 inh – inhibitors of human TCR-CD3 interaction, primary screen, biochemical, fluorescence, TAMRA-labeled TCR probe. T-cell receptor (TCR). AID 651800, 2012. inhibition, % at 9.4 µM. 360,000 compounds, 0.37% hits; in the data active means inhibition above about 19%;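 further: recombinant mutant TCR 2C K166C tagged with TAMRA read by polarization; 0% = receptor in buffer alone and 100% = receptor with positive control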
SIAE inh – human SIAE inhibitors, primary screen, biochemical, fluorescence polarization, FP-Rh probe, 1536-well HTS | Sialate O-acetylesterase (Homo sapiens), Q9HAT2 | SIAE FP-Rh probe binding | inhibition, % at 9.66 µM | 370,000 compounds, 0.69% hits;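 active means inhibition above a cutoff: mean of compounds within the control limits plus 3 SD of those, cut at about 17% in these data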;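 further: 0% = plate median of compound wells and 100% = probe without SIAE protein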
Target sequence (Q9HAT2 whole entry, looked up): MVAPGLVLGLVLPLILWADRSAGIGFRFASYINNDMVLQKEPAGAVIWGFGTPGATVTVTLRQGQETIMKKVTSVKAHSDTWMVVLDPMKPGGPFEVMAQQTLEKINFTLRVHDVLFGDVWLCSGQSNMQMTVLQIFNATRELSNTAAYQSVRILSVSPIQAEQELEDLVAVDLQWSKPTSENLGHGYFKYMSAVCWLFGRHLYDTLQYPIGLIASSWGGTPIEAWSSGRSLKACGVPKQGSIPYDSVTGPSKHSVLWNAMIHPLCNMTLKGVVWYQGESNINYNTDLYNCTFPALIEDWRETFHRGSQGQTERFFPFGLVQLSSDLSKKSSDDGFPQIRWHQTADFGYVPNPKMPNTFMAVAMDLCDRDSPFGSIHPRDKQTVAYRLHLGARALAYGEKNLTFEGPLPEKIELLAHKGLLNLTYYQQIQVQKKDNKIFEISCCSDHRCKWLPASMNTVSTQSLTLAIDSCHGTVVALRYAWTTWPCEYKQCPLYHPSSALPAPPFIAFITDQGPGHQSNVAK
rCAG binder conf – small molecules binding CAG repeat RNA – biochemical, fluorescence, confirmation; shares compounds with rCAG RNA binder; r(CAG) RNA repeat, TO-PRO-1 dye displacement fluorescence; inhibition, % at 3 µM; 4,300 compounds, 70% hits;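 active means inhibition above a per-plate cutoff, the mean inhibition of sample wells plus 3 SD, cut at about 35% in these data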;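 further: loss of TO-PRO-1 fluorescence as compound displaces dye from 1x1 AA loop RNA; 0% = DMSO only wells and 100% = 100 µM mitoxantrone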
DNA CAG counter – displacement of TO-PRO-1 from CAG DNA duplex, counter-screen for rCAG RNA repeat binder project, biochemical, fluorescence, TO-PRO-1 dye, d(CAG) DNA oligo; shares compounds with rCAG RNA binder; AID 652068, 2013; inhibition, % at 3 µM; 4,300 compounds, 94% hits; d(CAG) DNA oligo TO-PRO-1 dye displacement;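 active means inhibition above its plate's cutoff, the mean test-well inhibition plus 3 SD, cut at about 4.8% in these data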;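 further: 0% = DNA dye mix with DMSO and 100% = 100 µM mitoxantrone; hits displace the dye from DNA and so lower well fluorescence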
Starred values were filed as active, the others as inactive; nt = not tested or not shown. Sampled rows, rich in hits. Any-hit rate of the full collection: about 2.5%.

SMILES	rCAG RNA binder	mABHD4 FP	HTRA1 inhibitor	TCR-CD3 inh	SIAE inh	rCAG binder conf	DNA CAG counter
Cc1cc(=O)oc2c(C)c(OCC(=O)N3CC[C@@]4(O)CCCC[C@H]4C3)ccc12	-2	-8	3	2	-1	nt	nt
Cn1c(N)c(C(=O)COC(=O)/C=C/c2ccc(F)cc2)c(=O)n(C)c1=O	0	-4	1	-8	4	nt	nt
O=C(COC(=O)c1ccc(NS(=O)(=O)c2cccs2)cc1O)Nc1nc2ccccc2s1	73*	-92	-53	3	-66	64*	29*
COc1cccc(CNC(=O)CNS(=O)(=O)c2ccc(Br)s2)c1	2	0	-6	0	-3	nt	nt
Cc1nn(-c2ccccc2)c(Cl)c1/C=N/NC(=O)c1cccnc1	-2	-1	4	2	3	nt	nt
CCOC(=O)c1sc(NC(=O)c2cccs2)cc1C	6	-6	-17	3	2	nt	nt
O=C(CN1CCCCC1)Nc1cccc(Cl)c1	-2	4	-12	-9	-6	nt	nt
CCOc1cc(C(N)=O)cc(Br)c1OCC	-3	0	-3	11	10	nt	nt
CCOc1cc(OCC)cc(C(=O)NC(=S)Nc2cccc(C(F)(F)F)c2)c1	4	-5	-8	-4	-6	nt	nt
O=C1c2ccccc2C(=O)N1c1ncc(Cc2ccc(Cl)cc2)s1	42*	-21	-21	3	-13	12	2
CC1(C(=O)NS(=O)(=O)c2cccs2)CCN1C(=O)C1(c2ccc(Cl)cc2)CC1 (stereo unspecified)	14	6	nt	-6	-1	nt	nt
Cc1cccc(OCC(=O)Nc2nc3ccc([N+](=O)[O-])cc3s2)c1C	7	-5	4	-2	1	nt	nt
O=C(O)c1cc(N/N=C/c2ccc(-c3ccc(F)cc3)o2)ccc1Cl	56*	24	2	-3	5	38*	12*
O=C(CN1C(=O)S/C(=C\c2cccs2)C1=O)Nc1ccc(O)c(C(=O)O)c1	52*	2	-4	-5	-5	37*	10*
COCOc1ccc(-c2ncc(OCCN3CCCC3=O)nc2NC(=O)c2cc3ccccc3s2)cc1	5	-27	nt	4	-4	nt	nt
Cc1c(Br)cc(-c2nnco2)cc1Br	40*	5	4	1	-5	4	1
O=C(c1cc(-c2ccccc2Cl)on1)N1CCN(C(=O)c2ccco2)CC1	-5	-1	0	1	7	nt	nt
Cc1nn(-c2ccc(F)cc2)c(Cl)c1/C=C(\CC(=O)O)c1nc2ccccc2s1	38*	1	-3	6	1	45*	11*
CC(=O)c1c(O)c(C)c(O)c2c1OC1=CC(=O)C(C(C)=O)C(=O)[C@@]12C (stereo partly specified)	42*	1	-3	-12	2	14	3
COc1cccc(Nc2nc(-c3sc(NC(=O)c4ccco4)nc3C)cs2)c1	37*	5	1	-3	-10	30	17*
CN(C)CCNC(=O)c1onc(CSc2ccc(F)cc2)c1C(=O)NCCN(C)C	-1	-3	0	-2	1	nt	nt
O=S(=O)(Nc1cccc(CO)c1)c1cccs1	2	1	nt	-2	1	nt	nt
Cc1ccc(S(=O)(=O)N2[C@@H](c3ccc(Cl)cc3)C(C(=O)O)=C[C@H]2CC2CCCC2)cc1	77*	-10	-53	0	-4	77*	40*
O=Cc1ccc(N2N=C(c3ccccc3)CC2c2ccccc2)cc1 (stereo unspecified)	8	11	-47	-1	10	nt	nt
CCCc1nc2ccccc2c(=O)n1/N=C/c1ccc(O)cc1	-1	-7	3	0	-4	nt	nt
SMILES	rCAG RNA binder	mABHD4 FP	HTRA1 inhibitor	TCR-CD3 inh	SIAE inh	rCAG binder conf	DNA CAG counter
CCOC(=O)c1sc(NC(=O)Nc2ccc(Cl)cc2)nc1C	36*	-1	-6	1	0	36*	25*
O=S(=O)(Nn1c(O)c(C=C2N=c3ccccc3=N2)sc1=S)c1ccccc1	89*	14	-5	-4	-5	72*	37*
Cc1cc(=O)[nH]c(SCC(=O)Nc2ccc(F)cc2)c1C#N	5	0	nt	5	-1	nt	nt
CCCNc1nc(-c2cc(C(=O)Nc3ccccc3)on2)cc(C(C)C)n1	-7	-19	-52	-1	-4	nt	nt
CC1(C(=O)NS(=O)(=O)c2ccccc2Cl)CCN1C(=O)CC(c1ccccc1)c1ccccc1 (stereo unspecified)	50*	-2	nt	4	9	45*	9.2*
Oc1c(C(c2ccccc2Cl)N2CCCC2)ccc2cccnc12 (stereo unspecified)	3	12	30	-3	6	nt	nt
Cc1ccc(-n2cccc2/C=C2/C(=N)N3C(=NC2=O)SN=C3S(C)(=O)=O)cc1	89*	-88	-47	-2	-38	84*	50*
Cn1cc(CN2CCCC(C(=O)Nc3ccc(-c4cccc(F)c4)cc3)C2)cn1 (stereo unspecified)	-7	6	3	-4	1	nt	nt
O=C(O)Cn1cc(/C=c2/sc3nc4ccccc4n3c2=O)c2ccccc21	52*	7	-15	0	-13	90*	73*
CCOc1cccc2sc(Cl)nc12	0	-6	1	4	-3	nt	nt
COC(=O)c1ccc(-n2c(C)cc(C(=O)COC(=O)CC3Sc4ccccc4NC3=O)c2C)cc1 (stereo unspecified)	0	18	-35	-4	-5	nt	nt
CCOC(=O)C1=C(C)N=c2s/c(=C\c3ccc(OCC(=O)O)cc3)c(=O)n2C1c1ccccc1 (stereo unspecified)	75*	-36	-24	4	-17	77*	35*
CC(C)(C)c1ccc(CC(=O)N2CCC2(C)C(=O)NS(=O)(=O)c2ccccc2C(F)(F)F)cc1 (stereo unspecified)	58*	8	nt	0	0	45*	13*
O=C(COC(=O)/C=C/c1cccc([N+](=O)[O-])c1)NCCCN1CCCC1=O	0	-2	3	-2	-7	nt	nt
CCc1ccc(-n2cccc2/C=C2/C(=N)N3C(=NC2=O)SN=C3S(C)(=O)=O)cc1	94*	-136	-66	6	-58	91*	72*

High-throughput results as filed in PubChem.
